Data: ChEMBL document CHEMBL4425130, “Macrocyclic Prodrugs of a Selective Nonpeptidic Direct Thrombin Inhibitor Display High Permeability, Efficient Bioconversion but Low Bioavailability” (J Med Chem, 2016)
In brackets after ≈: the same amount, converted by molar mass.

What was measured:
[1] = Cmax in Han Wistar rat at 1 umol/kg administered intraduodenally by LC-MS/MS method; assay type: ADME; parameters: dose 1 umol/kg, route intraduodenal; details: in vivo
In short: (§1)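 Male Han Wistar rats, cannulated in the carotid artery for sampling and the jugular vein for i.v. dosing, one week before the study (two days before for intraduodenal dosing). Single doses: 0.5 µmol/kg i.v., or 1 µmol/kg by gavage or intraduodenally. Vehicles were 5% mannitol in water or DMA:TEG:water (1:1:1). Plasma sampled up to 24 h and analysed by LC-MS/MS. Non-compartmental analysis; means of n=3, with F from mean AUCinf.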

[2] = Cmax in Han Wistar rat at 1 umol/kg, po administered via gavage by LC-MS/MS method; assay type: ADME, organism-based; parameters: dose 1 umol/kg, route oral; details: in vivo; in short: as §1
[3] = Apparent terminal half life in Han Wistar rat at 1 umol/kg administered intraduodenally by LC-MS/MS method; assay type: ADME; details: in vivo, read-out: betat1/2(app) (converted); in short: as §1
Prothrombin = Prothrombin (Homo sapiens, UniProt P00734); assay: Inhibition of human alpha-thrombin using S-2366 as substrate after 40 mins
[4] = Oral bioavailability in Han Wistar rat assessed as 3-((3-(2-(2-(Aminomethyl)-5-chlorobenzylamino)-2-oxoethyl)-4-methyl-2-oxo-5,6-dihydropyridin-1(2H)-ylamino)methyl)benzoic acid formation at 1 umol/kg administered via gavage by LC-MS/MS method; assay type: ADME, organism-based; details: in vivo; in short: as §1
physchem = details: 1-octanol/phosphate buffer, pH 7.4
[5] = Prodrug conversion in human liver microsomes assessed as 3-((3-(2-(2-(Aminomethyl)-5-chlorobenzylamino)-2-oxoethyl)-4-methyl-2-oxo-5,6-dihydropyridin-1(2H)-ylamino)methyl)benzoic acid formation in presence of NADPH; assay type: ADME, Microsome
[6] = Efflux ratio of apparent permeability across basolateral to apical over apical to basolateral side in human Caco2 cells at 10 uM after 45 to 120 mins by ultraperformance LC/MS/MS method; details: Caco-2
[7] = Prodrug conversion in human hepatocytes assessed as esterase-mediated formaldehyde formation at 4 uM after 40 mins by ultraperformance liquid chromatographic method; assay type: ADME, cell-based; details: isolated protein
In short: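 Cryopreserved human hepatocytes at 10^6 viable cells/mL, thawed and pre-warmed 10 min at 37 °C. Compound added from CH3CN stock at 4 µM final. Incubated 40 min, then quenched in cold CH3CN, with compound-free incubations as blanks. Metabolites assigned by LC-MS product ion spectra.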

[8] = AUCinfinity in Han Wistar rat assessed as 3-((3-(2-(2-(Aminomethyl)-5-chlorobenzylamino)-2-oxoethyl)-4-methyl-2-oxo-5,6-dihydropyridin-1(2H)-ylamino)methyl)benzoic acid formation at 1 umol/kg, po administered via gavage by LC-MS/MS method; assay type: ADME, organism-based; parameters: dose 1 umol/kg, time infinity, route oral; details: in vivo; in short: as §1
[9] = Prodrug conversion in rat hepatocytes assessed as esterase-mediated 3-((3-(2-(2-(Aminomethyl)-5-chlorobenzylamino)-2-oxoethyl)-4-methyl-2-oxo-5,6-dihydropyridin-1(2H)-ylamino)methyl)benzoic acid formation at 4 uM after 40 mins by ultraperformance liquid chromatographic method; assay type: ADME, cell-based
[10] = Apparent permeability across apical to basolateral side in human Caco2 cells at 10 uM after 45 to 120 mins by ultraperformance LC/MS/MS method; details: Caco-2
[11] = AUCinfinity in Han Wistar rat assessed as 3-((3-(2-(2-(Aminomethyl)-5-chlorobenzylamino)-2-oxoethyl)-4-methyl-2-oxo-5,6-dihydropyridin-1(2H)-ylamino)methyl)benzoic acid formation at 1 umol/kg administered intraduodenally by LC-MS/MS method; assay type: ADME; parameters: dose 1 umol/kg, route intraduodenal, time infinity; details: in vivo, other; in short: as §1
[12] = Apparent terminal half life in Han Wistar rat at 1 umol/kg, po administered via gavage by LC-MS/MS method; assay type: ADME, organism-based; details: in vivo, read-out: betat1/2(app) (converted); in short: as §1
[13] = Bioavailability in Han Wistar rat assessed as 3-((3-(2-(2-(Aminomethyl)-5-chlorobenzylamino)-2-oxoethyl)-4-methyl-2-oxo-5,6-dihydropyridin-1(2H)-ylamino)methyl)benzoic acid formation at 1 umol/kg administered intraduodenally by LC-MS/MS method; assay type: ADME, organism-based; details: in vivo, other; in short: as §1
[14] = Prodrug conversion in human plasma assessed as esterase-mediated metabolite formation after 4 hrs; assay type: ADME, cell-free
[15] = Prodrug conversion in human liver microsomes assessed as 3-((3-(2-(2-(Aminomethyl)-5-chlorobenzylamino)-2-oxoethyl)-4-methyl-2-oxo-5,6-dihydropyridin-1(2H)-ylamino)methyl)benzoic acid formation in absence of NADPH; assay type: ADME, Microsome
[16] = Solubility of the compound in phosphate buffer at pH 7.4 at 25 degC after 24 hrs by ultraperformance LC/MS/MS method
Serine protease 1 = Serine protease 1 (Homo sapiens, UniProt P07477); assay: Inhibition of human trypsin 1 using S-2222 as substrate preincubated for 300 secs followed by substrate addition measured after 40 mins
In short: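 Human proteases assayed at one substrate concentration with ten inhibitor concentrations at 37 °C, ≤1.3% DMSO, in an enzyme-specific Tris-HCl pH 7.4 buffer. Enzyme and inhibitor preincubated 300 s, then substrate added; absorbance read at 405 nm after 40 min. IC50 converted to Ki by IC50 = Ki(1+S/KM), using KM measured under assay conditions.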

[17] = rat, isolated protein, 40 min, 4 µM

Chain of Serine protease 1 (P07477 whole entry): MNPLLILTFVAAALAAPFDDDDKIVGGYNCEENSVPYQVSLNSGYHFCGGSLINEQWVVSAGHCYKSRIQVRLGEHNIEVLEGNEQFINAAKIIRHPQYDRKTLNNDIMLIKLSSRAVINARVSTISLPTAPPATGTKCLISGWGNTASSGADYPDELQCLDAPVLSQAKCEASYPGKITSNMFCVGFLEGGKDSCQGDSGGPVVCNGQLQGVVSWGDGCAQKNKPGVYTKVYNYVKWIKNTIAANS

SMILES | Cmax [1] | Cmax [2] | half-life [3] | Ki (Prothrombin) | F [4] | logD at 3 h (physchem) | Drug metabolism [5] | efflux ratio at 10 µM [6] | Drug metabolism [7] | AUC [8] | Drug metabolism [9] | Papp A→B at 10 µM [10] | AUC [11] | half-life [12] | F [13] | Drug metabolism [14] | Drug metabolism [15] | solubility at 24 h [16] | Ki (Serine protease 1) | Drug metabolism [17]
CC1=C2CC(=O)NCc3cc(Cl)ccc3CNC(=O)OCOC(=O)c3cccc(c3)CNN(CC1)C2=O | 108 nM | 11 nM | 6.6 min | 200 nM | 2.5% | 2.3 | Metabolite_Detected | 5.6 | Metabolite_Detected | 0.0127 µM·h | Metabolite_Detected | 48 ×10⁻⁶ cm/s | 0.0081 µM·h | 67.2 min | 1.6% | Metabolite_Notdetected | Metabolite_Detected | 120 µM (≈ 63.2 µg/mL) | > 5400 nM | –
CC1=C2CC(=O)NCc3cc(Cl)ccc3CNC(=O)OC(C)OC(=O)c3cccc(c3)CNN(CC1)C2=O (stereo not drawn) | – | – | – | – | – | 2.6 | Metabolite_Detected | 4.8 | – | – | Metabolite_Detected | 45 ×10⁻⁶ cm/s | – | – | – | Metabolite_Notdetected | Metabolite_Detected | 340 µM (≈ 184 µg/mL) | – | –
C=O [FORMALDEHYDE] | – | – | – | – | – | – | – | – | – | – | – | – | – | – | – | – | – | – | – | Metabolite_Detected
